Our source for the relative binding affinity (RBA) values is ChEMBL document CHEMBL1127017.

For assay [1], the target named is T1, Progesterone receptor (Rattus norvegicus) (UniProt Q63449).
T1 sequence (whole entry): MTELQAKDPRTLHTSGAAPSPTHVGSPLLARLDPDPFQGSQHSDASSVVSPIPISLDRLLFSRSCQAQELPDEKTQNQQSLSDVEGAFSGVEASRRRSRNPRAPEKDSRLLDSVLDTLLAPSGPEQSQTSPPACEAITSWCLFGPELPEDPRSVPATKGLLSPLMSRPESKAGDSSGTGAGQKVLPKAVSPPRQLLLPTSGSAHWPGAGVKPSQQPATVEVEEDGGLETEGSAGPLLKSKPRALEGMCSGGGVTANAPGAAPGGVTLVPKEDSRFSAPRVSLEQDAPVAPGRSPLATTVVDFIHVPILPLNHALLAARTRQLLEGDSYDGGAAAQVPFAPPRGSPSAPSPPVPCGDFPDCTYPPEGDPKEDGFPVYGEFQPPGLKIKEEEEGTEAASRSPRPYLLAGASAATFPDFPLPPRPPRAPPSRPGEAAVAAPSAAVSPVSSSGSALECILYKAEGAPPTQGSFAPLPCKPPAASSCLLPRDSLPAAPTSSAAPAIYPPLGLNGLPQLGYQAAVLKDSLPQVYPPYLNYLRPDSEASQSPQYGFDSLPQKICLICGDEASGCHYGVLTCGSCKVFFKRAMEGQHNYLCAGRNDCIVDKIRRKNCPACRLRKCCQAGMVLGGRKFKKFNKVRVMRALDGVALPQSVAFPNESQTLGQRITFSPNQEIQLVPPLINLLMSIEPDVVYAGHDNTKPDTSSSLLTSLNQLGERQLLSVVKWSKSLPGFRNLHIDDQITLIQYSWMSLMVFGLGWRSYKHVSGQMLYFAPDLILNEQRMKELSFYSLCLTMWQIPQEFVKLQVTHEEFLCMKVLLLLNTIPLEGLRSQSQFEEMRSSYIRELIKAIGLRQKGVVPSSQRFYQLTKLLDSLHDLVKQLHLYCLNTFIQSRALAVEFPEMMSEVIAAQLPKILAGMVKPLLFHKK
The assay can be described thus: Relative binding affinity for progesterone receptor in a competitive radiometric binding assay relative to the affinity of R5020 as tracer. Put shortly:
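The R5020 standard is defined as 100%, and binding of other ligands is expressed as a percentage relative to it.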

In assay [2] the target is T2, Mineralocorticoid receptor (Rattus norvegicus) (UniProt P22199).
T2 sequence (whole entry): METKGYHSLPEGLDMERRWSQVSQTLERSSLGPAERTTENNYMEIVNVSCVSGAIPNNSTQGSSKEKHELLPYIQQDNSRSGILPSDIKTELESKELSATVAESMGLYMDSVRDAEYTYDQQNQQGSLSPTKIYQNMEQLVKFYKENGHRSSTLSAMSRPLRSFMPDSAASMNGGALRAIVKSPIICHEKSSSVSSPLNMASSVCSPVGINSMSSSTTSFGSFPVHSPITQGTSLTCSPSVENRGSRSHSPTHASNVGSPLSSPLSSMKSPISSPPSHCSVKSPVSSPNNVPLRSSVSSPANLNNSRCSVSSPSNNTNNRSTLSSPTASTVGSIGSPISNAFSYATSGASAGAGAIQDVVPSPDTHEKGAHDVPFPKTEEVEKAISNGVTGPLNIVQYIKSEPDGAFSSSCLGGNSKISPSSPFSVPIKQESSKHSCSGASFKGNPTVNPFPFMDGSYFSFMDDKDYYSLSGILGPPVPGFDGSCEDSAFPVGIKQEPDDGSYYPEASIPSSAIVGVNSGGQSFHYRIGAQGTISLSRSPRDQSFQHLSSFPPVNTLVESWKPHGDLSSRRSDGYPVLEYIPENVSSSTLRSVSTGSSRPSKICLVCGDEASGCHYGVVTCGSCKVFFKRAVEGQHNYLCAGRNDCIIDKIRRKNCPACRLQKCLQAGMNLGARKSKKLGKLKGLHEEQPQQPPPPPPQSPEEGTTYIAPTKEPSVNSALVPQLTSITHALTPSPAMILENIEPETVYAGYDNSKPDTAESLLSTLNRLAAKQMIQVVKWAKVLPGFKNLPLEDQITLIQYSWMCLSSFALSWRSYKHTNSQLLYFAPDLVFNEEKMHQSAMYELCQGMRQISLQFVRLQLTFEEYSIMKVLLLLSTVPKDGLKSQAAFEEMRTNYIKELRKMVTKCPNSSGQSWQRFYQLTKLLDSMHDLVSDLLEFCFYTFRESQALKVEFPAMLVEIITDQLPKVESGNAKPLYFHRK
Description: Relative binding affinity for the rat kidney mineralocorticoid receptor (MR) relative to the affinity of aldosterone as tracer.

Regarding `CC(=O)[C@@]12OC(C)(c3ccc(C(=O)c4ccccc4)cc3)O[C@@H]1CC1C3CCC4=CC(=O)CC[C@]4(C)C3CC[C@@]12C` (some centres undefined), the relative binding affinity (RBA) is 6.6 in assay [1] and under 0.003 in assay [2].

Consider `CC(=O)[C@@]12OC(C)(c3ccccc3)O[C@@H]1C[C@H]1[C@@H]3CCC4=CC(=O)CC[C@]4(C)[C@H]3CC[C@@]12C` (stereo in doubt; 16), for which the relative binding affinity (RBA) in assay [1] came out at 16; in assay [2], 1.6. In turn, `CC(=O)[C@@]12OC(C)(c3ccc(N)cc3)O[C@@H]1CC1C3CCC4=CC(=O)CC[C@]4(C)C3CC[C@@]12C` (some centres undefined) returned a relative binding affinity (RBA) in assay [1] of 0.01. For the molecule `CC(=O)[C@@]12OC(C)(c3ccc(I)cc3)O[C@@H]1CC1C3CCC4=CC(=O)CC[C@]4(C)C3CC[C@@]12C` (some centres undefined), the relative binding affinity (RBA) in assay [1] worked out at 25; in assay [2], 0.13. The molecule `CC(=O)[C@@]12OC(C)(c3ccc(N=[N+]=[N-])cc3)O[C@@H]1CC1C3CCC4=CC(=O)CC[C@]4(C)C3CC[C@@]12C` (stereo in doubt; 7) came in with a relative binding affinity (RBA) in assay [1] of 0.18.

Molecule `CC(=O)[C@H]1CC[C@H]2[C@@H]3CCC4=CC(=O)CC[C@]4(C)[C@H]3CC[C@]12C` showed a relative binding affinity (RBA) in assay [1] of 13. In assay [1], `CC(=O)[C@@]12OC(C)(c3ccccc3)O[C@@H]1C[C@H]1[C@@H]3CCC4=CC(=O)CC[C@]4(C)[C@H]3CC[C@@]12C` (stereo in doubt; 17) registered a relative binding affinity (RBA) of 1.2. Take `CC(=O)[C@@]12OC(C)(C)O[C@@H]1C[C@H]1[C@@H]3CCC4=CC(=O)CC[C@]4(C)[C@H]3CC[C@@]12C`: in assay [1], the relative binding affinity (RBA) was 2. Consider `CC(=O)[C@@]12OC(C)(c3c(F)c(F)c(N=[N+]=[N-])c(F)c3F)O[C@@H]1CC1C3CCC4=CC(=O)CC[C@]4(C)C3CC[C@@]12C` (some centres undefined), for which the relative binding affinity (RBA) in assay [1] was determined as 14; in assay [2] it was 0.95.

Regarding `CC(=O)[C@@]12OC(C)(c3ccc(N=[N+]=[N-])cc3)O[C@@H]1CC1C3CCC4=CC(=O)CC[C@]4(C)C3CC[C@@]12C` (stereo in doubt; 6), the relative binding affinity (RBA) was determined as 15 in assay [1] and 0.13 in assay [2]. On the same counts, the results for `CC(=O)[C@@]12OC(C)(c3ccc(F)cc3)O[C@@H]1CC1C3CCC4=CC(=O)CC[C@]4(C)C3CC[C@@]12C` (stereo in doubt; 10) are 53 and 6. For the molecule `CC(=O)[C@@]12OC(C)(c3ccc(N=C=S)cc3)O[C@@H]1CC1C3CCC4=CC(=O)CC[C@]4(C)C3CC[C@@]12C` (some centres undefined), the relative binding affinity (RBA) in assay [1] was determined as 1.3; in assay [2] it was 0.09. The molecule `CC(=O)[C@@]12OC(C)(c3ccco3)OC1CC1C3CCC4=CC(=O)CC[C@]4(C)C3CC[C@@]12C` (some centres undefined) gave a relative binding affinity (RBA) in assay [1] of 5.5.

`CC(=O)[C@@]12OC(C)(c3ccc(F)cc3)O[C@@H]1CC1C3CCC4=CC(=O)CC[C@]4(C)C3CC[C@@]12C` (stereo in doubt; 11) showed a relative binding affinity (RBA) in assay [1] of 0.56. With `CC(=O)[C@@]12OC(C)(c3c(F)c(F)c(F)c(F)c3F)O[C@@H]1CC1C3CCC4=CC(=O)CC[C@]4(C)C3CC[C@@]12C` (some centres undefined), the relative binding affinity (RBA) in assay [1] amounted to 20; in assay [2] it was 0.65. In turn, `CC(=O)[C@@]12OC(C)(c3ccc(N=[N+]=[N-])c(I)c3)O[C@@H]1CC1C3CCC4=CC(=O)CC[C@]4(C)C3CC[C@@]12C` (some centres undefined) had a relative binding affinity (RBA) in assay [1] of 2.9.
